Results from ChEMBL document CHEMBL2321693, “Optimizing solubility and permeability of a biopharmaceutics classification system (BCS) class 4 antibiotic drug using lipophilic fragments disturbing the crystal lattice” (J Med Chem, 2013).

Key:
[1] = Efflux ratio of permeability from basolateral to apical side to apical to basolateral side in human Caco2 cells; format: ADME, cell-based; conditions: Caco-2
[2] = Apparent permeability of the compound from basolateral to apical side in human Caco2 cells by LC-MS/MS analysis; format: ADME, cell-based; conditions: Caco-2
How it was run: (§1)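 Caco-2 monolayers ([…] cells seeded on polycarbonate inserts, 0.4 μm pores), kept in 90% air/10% CO2. Transport run at 37 °C across a 6.5/7.4 pH gradient, started by adding 10 μM drug to the donor side. Papp = (ΔQ/Δt)/(A·C0), from steady-state flux, filter area and initial donor concentration. LC-MS/MS quantitation. Mean ± SD of triplicates.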

[3] = Apparent solubility of the compound in fasted state simulated intestinal fluid at pH 6.5 by shake flask method relative to ciprofloxacin; format: physicochemical; conditions: simulated gi fluid
How it was run: (§2)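 Small-scale shake flask. Excess solid in 500 μL medium (n = 3): USP pH 7.4 phosphate buffer, or pH 6.5 phosphate buffer or FaSSIF per Galia. Supernatant assayed by LC-MS/MS.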

[4] = Apparent permeability of the compound from apical to basolateral side in human Caco2 cells at pH 6.5/7.4 by LC-MS/MS analysis; format: ADME, cell-based; conditions: Caco-2, pH 6.5; how it was run: as §1
[5] = Apparent solubility of the compound in phosphate buffer at pH 6.5 by shake flask method relative to ciprofloxacin; format: physicochemical; how it was run: as §2
[6] = Apparent solubility of the compound in phosphate buffer at pH 7.4 by shake flask method relative to ciprofloxacin; format: physicochemical; how it was run: as §2

Row | Structure (SMILES) | efflux ratio [1] | Papp B→A [2] | fold change (FC) [3] | Papp A→B [4] | fold change (FC) [5] | fold change (FC) [6]
1 | COC(=O)c1cn(C2CC2)c2cc(N3CCNCC3)c(F)cc2c1=O | 19 | 19.7 ×10⁻⁶ cm/s | 111 | 1.01 ×10⁻⁶ cm/s | 66 | 48
2 | CC(C)OC(=O)c1cn(C2CC2)c2cc(N3CCNCC3)c(F)cc2c1=O | 7 | 35.2 ×10⁻⁶ cm/s | 0.5 | 4.69 ×10⁻⁶ cm/s | 0.5 | 0.5
3 | CCCOC(=O)c1cn(C2CC2)c2cc(N3CCNCC3)c(F)cc2c1=O | 146 | 62.8 ×10⁻⁶ cm/s | 0.5 | 0.43 ×10⁻⁶ cm/s | 0.5 | 0.5
4 | CCCCOC(=O)c1cn(C2CC2)c2cc(N3CCNCC3)c(F)cc2c1=O | 13 | 65.9 ×10⁻⁶ cm/s | 10 | 4.95 ×10⁻⁶ cm/s | 27 | 4
5 | CCCCCCOC(=O)c1cn(C2CC2)c2cc(N3CCNCC3)c(F)cc2c1=O | 19 | 264 ×10⁻⁶ cm/s |  | 13.9 ×10⁻⁶ cm/s |  | 
6 | O=C(OCc1ccccc1)c1cn(C2CC2)c2cc(N3CCNCC3)c(F)cc2c1=O | 18 | 116 ×10⁻⁶ cm/s |  | 6.42 ×10⁻⁶ cm/s |  | 
7 | CCOC(=O)c1cn(C2CC2)c2cc(N3CCNCC3)c(F)cc2c1=O [CIPROFLOXACIN ETHYL ESTER] | 7 | 24.3 ×10⁻⁶ cm/s | 2 | 3.45 ×10⁻⁶ cm/s | 2 | 2
